Source: ChEMBL document CHEMBL4699593, “Identification of 2,4-Disubstituted Imidazopyridines as Hemozoin Formation Inhibitors with Fast-Killing Kinetics and In Vivo Efficacy in the Plasmodium falciparum NSG Mouse Model” (J Med Chem, 2020)
Values after ≈ are worked out from the molar mass of the structure shown.

Tests used:
[1] = AUC in Balb/c mouse administered orally; format: ADME; details: in vivo, po
Method in brief: (§1)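 Healthy Balb/c mice dosed i.v. or orally. Parameters come from non-compartmental analysis of compound concentration over time. […] Clearance is blood clearance (CL_b).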

[2] = Ratio of unbound average drug concentration in Balb/c mouse at 20 mg/kg, po measured at 24 hrs to IC50 for antiplasmodial activity against multidrug-sensitive Plasmodium falciparum NF54 asexual blood stage assessed as reduction in parasite growth after 72 hrs by LDH assay; format: organism-based; details: in vivo
[3] = AUC (0 to t) in Balb/C mouse at 2 mg/kg, iv by LC-MS/MS analysis; format: ADME, organism-based; set-up: dose 2 mg/kg; details: in vivo; method in brief: as §1
Plasmodium falciparum [4] = assay: Antiplasmodial activity against multidrug-resistant asexual blood stage Plasmodium falciparum K1 strain assessed as reduction in parasite growth after 72 hrs by NBT reagent based LDH assay; format: functional, organism-based; details: K1, 72 h
Method in brief: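 Asexual blood-stage K1 (multidrug-resistant) parasites were read out by the parasite lactate dehydrogenase (pLDH) assay. […] Most individual values varied less than 2× (maximum 3×).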

[5] = Cmax in Balb/C mouse at 20 mg/kg, po by LC-MS/MS analysis; format: ADME, organism-based; set-up: route oral, dose 20 mg/kg; details: in vivo; method in brief: as §1
[6] = Terminal half life in Balb/C mouse at 2 mg/kg, iv by LC-MS/MS analysis; format: ADME, organism-based; details: in vivo, read-out: beta t1/2 (converted)
Method in brief: (§2)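 Healthy Balb/c mice were given the compound i.v. or orally. Parameters come from non-compartmental analysis: AUC from 0 h to t_last, blood clearance, volume at steady state, terminal half-life, Tmax. Oral bioavailability F is derived from the i.v. and p.o. data.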

[7] = Volume of distribution at steady state in Balb/C mouse at 2 mg/kg, iv by LC-MS/MS analysis; format: ADME, organism-based; details: in vivo, read-out: Vdss; method in brief: as §2
[8] = Clearance in Balb/C mouse blood at 2 mg/kg, iv by LC-MS/MS analysis; format: ADME, organism-based; details: whole blood; method in brief: as §1
[9] = Aqueous solubility of compound in phosphate buffer saline at pH 6.5 incubated for 20 hrs under shaking condition by shake-flask method based HPLC-DAD analysis; format: physicochemical; details: phosphate buffered saline
Method in brief: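 Equilibrium aqueous solubility was measured at pH 6.5 using a miniaturized shake-flask method.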

[10] = AUC (0 to t) in Balb/C mouse at 20 mg/kg, po by LC-MS/MS analysis; format: ADME, organism-based; set-up: dose 20 mg/kg; details: in vivo; method in brief: as §1
[11] = Tmax in Balb/C mouse at 20 mg/kg, po by LC-MS/MS analysis; format: ADME, organism-based; details: in vivo; method in brief: as §2
[12] = Oral bioavailability in Balb/C mouse at 20 mg/kg by LC-MS/MS analysis; format: ADME, organism-based; details: in vivo; method in brief: as §2
[13] = Intrinsic clearance in Balb/c mouse at 20 mg/kg, po by LC-MS/MS analysis; format: ADME, organism-based; details: in vivo
[14] = Cmax in Balb/C mouse at 2 mg/kg, iv by LC-MS/MS analysis; format: ADME, organism-based; set-up: route intravenous, dose 2 mg/kg; details: in vivo; method in brief: as §1
CHO = assay: Cytotoxicity against CHO cells assessed as reduction in cell viability by MTT assay; format: cell-based, Cricetulus griseus; details: chinese hamster
Method in brief: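 Cytotoxicity was measured in Chinese hamster ovary (CHO) cells and reported as CC50. The selectivity index is CC50 divided by NF54 IC50.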

[15] = Selectivity index, ratio of CC50 for cytotoxicity against CHO cells assessed as reduction in cell viability to IC50 for antiplasmodial activity against multidrug-sensitive Plasmodium falciparum NF54 assessed as reduction in parasite growth; format: toxicity, cell-based; details: hamster, read-out: Ratio CC50/IC50
Plasmodium falciparum [16] = assay: Antiplasmodial activity against multidrug-sensitive asexual blood stage Plasmodium falciparum NF54 strain assessed as reduction in parasite growth after 72 hrs by NBT reagent based LDH assay; format: functional, organism-based; details: NF54, 72 h
[17] = Terminal half life in Balb/C mouse at 20 mg/kg, po by LC-MS/MS analysis; format: ADME, organism-based; details: in vivo, read-out: beta t1/2 (converted); method in brief: as §2
[18] = AUC (0 to t) in Balb/C mouse at 5 mg/kg, po by LC-MS/MS analysis; format: ADME, organism-based; set-up: dose 5 mg/kg; details: in vivo; method in brief: as §1
[19] = Terminal half life in Balb/C mouse at 5 mg/kg, po by LC-MS/MS analysis; format: ADME, organism-based; details: in vivo, read-out: beta t1/2 (converted); method in brief: as §2
[20] = Tmax in Balb/C mouse at 5 mg/kg, po by LC-MS/MS analysis; format: ADME, organism-based; details: in vivo; method in brief: as §2
[21] = Oral bioavailability in Balb/C mouse at 5 mg/kg by LC-MS/MS analysis; format: ADME, organism-based; details: in vivo; method in brief: as §2
[22] = Ratio of unbound average drug concentration in Balb/c mouse at 5 mg/kg, po measured at 24 hrs to IC50 for antiplasmodial activity against multidrug-sensitive Plasmodium falciparum NF54 asexual blood stage assessed as reduction in parasite growth after 72 hrs by LDH assay; format: organism-based; details: in vivo
[23] = Cmax in Balb/C mouse at 5 mg/kg, po by LC-MS/MS analysis; format: ADME, organism-based; set-up: route oral, dose 5 mg/kg; details: in vivo; method in brief: as §1
[24] = Ratio of unbound average drug concentration in Balb/c mouse at 10 mg/kg, po measured at 24 hrs to IC50 for antiplasmodial activity against multidrug-sensitive Plasmodium falciparum NF54 asexual blood stage assessed as reduction in parasite growth after 72 hrs by LDH assay; format: organism-based; details: in vivo
[25] = AUC (0 to t) in Balb/C mouse at 10 mg/kg, po by LC-MS/MS analysis; format: ADME, organism-based; set-up: dose 10 mg/kg; details: in vivo; method in brief: as §1
[26] = Cmax in Balb/C mouse at 10 mg/kg, po by LC-MS/MS analysis; format: ADME, organism-based; set-up: route oral, dose 10 mg/kg; details: in vivo; method in brief: as §1
[27] = Tmax in Balb/C mouse at 10 mg/kg, po by LC-MS/MS analysis; format: ADME, organism-based; details: in vivo; method in brief: as §2
[28] = Terminal half life in Balb/C mouse at 10 mg/kg, po by LC-MS/MS analysis; format: ADME, organism-based; details: in vivo, read-out: beta t1/2 (converted); method in brief: as §2
[29] = Oral bioavailability in Balb/C mouse at 10 mg/kg by LC-MS/MS analysis; format: ADME, organism-based; details: in vivo; method in brief: as §2
[30] = Dissociation constant, pKa of compound; format: physicochemical
Plasmodium falciparum [31] = assay: Antiplasmodial activity against late stage (IV/V) Plasmodium falciparum NF54 gametocytes at 5 uM incubated for 48 hrs under hypoxia condition by luciferase reporter gene assay relative to control; format: functional
[32] = Selectivity ratio of IC50 for antiplasmodial activity against luciferase-expressing Plasmodium berghei sporozoites liver stage infected in human HepG2 cells expressing GFP-CD81 fusion protein to IC50 for antiplasmodial activity against multidrug-sensitive Plasmodium falciparum NF54; format: functional
[33] = target: Voltage-gated inwardly rectifying potassium channel KCNH2 (Homo sapiens, UniProt Q12809); assay: Inhibition of human ERG by patch clamp method
Sequence of Voltage-gated inwardly rectifying potassium channel KCNH2 (Q12809 whole entry, the tested form may be a part): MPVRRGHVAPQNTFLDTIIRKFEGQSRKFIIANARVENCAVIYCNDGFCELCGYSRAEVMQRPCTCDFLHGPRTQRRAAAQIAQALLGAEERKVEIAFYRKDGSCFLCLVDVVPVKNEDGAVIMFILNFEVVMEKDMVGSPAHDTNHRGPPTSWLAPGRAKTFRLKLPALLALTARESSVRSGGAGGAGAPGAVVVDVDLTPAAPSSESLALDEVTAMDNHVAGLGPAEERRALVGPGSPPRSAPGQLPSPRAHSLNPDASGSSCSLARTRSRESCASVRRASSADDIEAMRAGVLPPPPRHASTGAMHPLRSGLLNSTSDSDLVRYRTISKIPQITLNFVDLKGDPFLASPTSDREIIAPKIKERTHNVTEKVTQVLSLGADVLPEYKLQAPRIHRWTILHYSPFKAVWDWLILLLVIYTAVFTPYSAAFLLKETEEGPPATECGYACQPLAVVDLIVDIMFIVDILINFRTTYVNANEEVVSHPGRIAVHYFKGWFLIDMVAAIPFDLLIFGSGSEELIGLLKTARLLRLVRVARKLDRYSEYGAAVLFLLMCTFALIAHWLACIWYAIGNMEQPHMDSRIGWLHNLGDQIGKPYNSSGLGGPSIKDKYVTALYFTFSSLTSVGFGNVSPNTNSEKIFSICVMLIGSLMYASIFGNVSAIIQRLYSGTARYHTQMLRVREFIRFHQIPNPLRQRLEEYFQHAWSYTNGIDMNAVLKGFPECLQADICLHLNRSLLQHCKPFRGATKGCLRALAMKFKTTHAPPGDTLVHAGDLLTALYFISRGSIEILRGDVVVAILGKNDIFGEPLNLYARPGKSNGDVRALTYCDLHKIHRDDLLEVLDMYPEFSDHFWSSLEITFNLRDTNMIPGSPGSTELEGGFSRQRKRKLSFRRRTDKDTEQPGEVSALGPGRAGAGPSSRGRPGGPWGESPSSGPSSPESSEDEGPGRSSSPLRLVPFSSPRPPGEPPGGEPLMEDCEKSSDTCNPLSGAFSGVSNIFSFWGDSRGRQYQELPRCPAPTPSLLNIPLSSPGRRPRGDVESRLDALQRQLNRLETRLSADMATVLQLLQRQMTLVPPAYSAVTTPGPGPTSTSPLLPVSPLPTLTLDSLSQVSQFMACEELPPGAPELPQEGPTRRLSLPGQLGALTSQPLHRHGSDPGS

Plasmodium berghei = assay: Antiplasmodial activity against luciferase-expressing Plasmodium berghei sporozoites liver stage infected in human HepG2 cells expressing GFP-CD81 fusion protein incubated for 48 hrs by luciferase reporter gene based bioluminescence assay; format: functional, organism-based; details: HepG2, 48 h
Method in brief: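 Liver-stage activity was measured in vitro with rodent P. berghei sporozoites. Values are the mean of 3 technical replicates from the luciferase assay; individual values varied less than 2×.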

Plasmodium falciparum [34] = assay: Antiplasmodial activity against early stage (I to III) Plasmodium falciparum NF54 gametocytes incubated for 48 hrs under hypoxia condition by luciferase reporter gene assay; format: functional, organism-based; details: NF54, 48 h
Plasmodium falciparum [35] = assay: Antiplasmodial activity against early ring-stage synchronized Plasmodium falciparum assessed as decrease in hemozoin formation after 32 hrs by Giemsa-staining based haemocytometric counting method; format: functional, organism-based
Plasmodium falciparum [36] = assay: Antiplasmodial activity against early ring-stage synchronized Plasmodium falciparum assessed as increase in free heme after 32 hrs by Giemsa-staining based haemocytometric counting method; format: functional, organism-based
Method in brief: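 Whole-parasite cell fractionation assay run as a dose response. Free heme and hemozoin were measured intracellularly across increasing compound concentrations.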

Hemozoin = assay: Inhibition of beta-hematin formation assessed as reduction in hemozoin formation incubated for 5 hrs by NP40 detergent-mediated assay
Method in brief: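 Synthetic hemozoin (β-hematin) formation is driven by the detergent Nonidet P-40. Pyridine is then added to detect unreacted hematin. IC50 is derived from this read-out.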

Plasmodium falciparum [37] = assay: Antiplasmodial activity against late stage (IV/V) Plasmodium falciparum NF54 gametocytes incubated for 48 hrs under hypoxia condition by luciferase reporter gene assay; format: functional, organism-based; details: NF54, 48 h

| Structure (SMILES) | AUCt [3] | IC50 (Plasmodium falciparum [4]) | half-life [6] | Vd [7] | clearance [8] | solubility thermodynamic at 20 h [9] | Cmax [14] | CC50 (CHO) | selectivity ratio [15] | IC50 (Plasmodium falciparum [16]) | inhibition at 5 µM (Plasmodium falciparum [31]) | IC50 (Plasmodium berghei) | IC50 (Plasmodium falciparum [34]) | also measured |
| --- | --- | --- | --- | --- | --- | --- | --- | --- | --- | --- | --- | --- | --- | --- |
| CS(=O)(=O)c1ccc(-c2cnc(N)c(-c3ccc(C(F)(F)F)nc3)c2)cc1 [MMV-048] | – | – | – | – | – | – | – | – | – | – | – | – | – | AUC [1]: 465 µM·h |
| CN1CCC(N2CCN(c3nccc4[nH]c(-c5ccc(F)c(F)c5)nc34)CC2)CC1 | 6.77 µM·h | 260 nM | 8.2 h | 4.3 L/kg | 11.4 mL/min/kg | 200 µM (≈ 82.5 µg/mL) | 1700 nM | 33000 nM | 460 | 71 nM | – | – | – | Ratio [2]: 0.9; Cmax [5]: 1100 nM; AUCt [10]: 6.63 µM·h; Tmax [11]: 2.3 h; bioavailability [12]: 11%; CL [13]: 54 mL/min/kg; half-life [17]: 10.8 h |
| CN1CCN(c2nccc3nc(-c4ccc(F)c(F)c4)[nH]c23)CC1 | 3.58 µM·h | 500 nM | 5.9 h | 9 L/kg | 27.3 mL/min/kg | 130 µM (≈ 42.8 µg/mL) | 1000 nM | – | – | 240 nM | – | – | – | AUCt [18]: 3.25 µM·h; half-life [19]: 5.4 h; Tmax [20]: 0.7 h; bioavailability [21]: 36%; Ratio [22]: 0.1; Cmax [23]: 1100 nM |
| CN1CCN(CC2CCN(c3cncc4[nH]c(-c5cc(F)cc(F)c5)nc34)CC2)CC1 | 0.967 µM·h | 330 nM | 6.9 h | 51 L/kg | 71.8 mL/min/kg | 125 µM (≈ 53.3 µg/mL) | 100 nM | 46000 nM | – | 130 nM | – | – | – | Ratio [24]: 0.3; AUCt [25]: 3.57 µM·h; Cmax [26]: 400 nM; Tmax [27]: 3.5 h; half-life [28]: 4.9 h; bioavailability [29]: 73% |
| Fc1cc(F)cc(-c2nc3c(N4CCC(N5CCOCC5)CC4)nccc3[nH]2)c1 | – | – | – | – | – | – | – | – | – | – | – | – | – | pKa [30]: 7.4 |
| Fc1ccc(-c2nc3c(N4CCC(CN5CCOCC5)CC4)nccc3[nH]2)cc1F | 4.17 µM·h | 120 nM | 25.8 h | 20 L/kg | 19.6 mL/min/kg | 85 µM (≈ 35.1 µg/mL) | 300 nM | 35000 nM | 690 | 51 nM | 0% | 290 nM | 1300 nM | Ratio [2]: 4.6; Ratio IC50 [32]: <=6; Cmax [5]: 3700 nM; AUCt [10]: 34.6 µM·h; Tmax [11]: 0.7 h; bioavailability [12]: 83%; IC50 [33]: ≤ 3000 nM; half-life [17]: 13.5 h |
| NC1CCN(c2nccc3[nH]c(-c4cccc(OC(F)(F)F)c4)nc23)CC1 | – | 1200 nM | – | – | – | 200 µM (≈ 75.5 µg/mL) | – | 42000 nM | – | 73 nM | 95% | 14000 nM | 780 nM | Activity (Plasmodium falciparum [35]): Dose-dependent effect; Activity (Plasmodium falciparum [36]): Dose-dependent effect; IC50 (Hemozoin): 148000 nM; IC50 (Plasmodium falciparum [37]): 2800 nM |
| Fc1cc(F)cc(-c2cc3c(N4CCC(N5CCOCC5)CC4)nccc3[nH]2)c1 | – | – | – | – | – | – | – | – | – | – | – | – | – | pKa [30]: 8.2 |
| Fc1ccc(-c2nc3c(N4CCCN(CC5CC5)CC4)nccc3[nH]2)cc1F | – | 77 nM | – | – | – | 200 µM (≈ 76.7 µg/mL) | – | – | 850 | 20 nM | 48% | 17000 nM | 5300 nM | – |
